In ChEMBL document CHEMBL4145531, “Synthesis of novel Chlorin e6-curcumin conjugates as photosensitizers for photodynamic therapy against pancreatic carcinoma” (Eur J Med Chem, 2018):

Assays:
[1] = Dark toxicity in human MIAPaCa2 cells assessed as reduction in cell viability after 72 hrs by MTT assay; format: cell-based, MIA PaCa-2
Procedure, shortened: (§1)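 AsPC-1 cells were grown in RPMI-1640, and MIA PaCa-2 and PANC-1 in DMEM, each with 10% FBS and 1% penicillin/streptomycin. 5.0 x 10^3 cells were seeded and left overnight at 37 °C. They were exposed to 0-300 µM compound for 3h without laser irradiation, then held 72h in the dark at 37 °C, 5% CO₂. Viability was read by MTT.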

[2] = Dark toxicity in human PANC1 cells assessed as reduction in cell viability after 72 hrs by MTT assay; format: cell-based, PANC-1; procedure, shortened: as §1
[3] = Selectivity index, ratio of IC50 for dark toxicity in human MIAPaCa2 cells to IC50 for phototoxicity in human MIAPaCa2 cells; format: cell-based, MIA PaCa-2; conditions: read-out: Ratio IC50
Procedure, shortened: (§2)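 The ratio is the dark-toxicity IC50 over the phototoxicity IC50 in the same cell line, both from 72h MTT. The dark arm received no light. The photo arm was irradiated at 660 nm, 50 mW, 9 J/cm² after 3h compound exposure.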

[4] = Selectivity index, ratio of IC50 for dark toxicity in human PANC1 cells to IC50 for phototoxicity in human PANC1 cells; format: cell-based, PANC-1; conditions: read-out: Ratio IC50; procedure, shortened: as §2
[5] = Drug uptake in human AsPC1 cells at 5 uM after 3 to 24 hrs by FACS analysis; format: ADME, cell-based; conditions: aspc1, 5 µM
Procedure, shortened: (§3)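 AsPC-1 cells (2 x 10^5) were seeded and kept in the dark at 37 °C for 24h. They were then incubated with 5 µM compound for 30 min to 24h. Cells were harvested by trypsin, washed three times in PBS and resuspended in PBS. Uptake was read as mean fluorescence intensity by FACS.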

[6] = Selectivity index, ratio of IC50 for dark toxicity in human AsPC1 cells to IC50 for phototoxicity in human AsPC1 cells; format: cell-based; conditions: read-out: Ratio IC50; procedure, shortened: as §2
[7] = Induction of singlet oxygen production in DMSO assessed as DPBF absorption intensity (reference value: 100%); format: functional
Procedure, shortened: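 DPBF (50 µM in DMSO) was mixed with 1 µM photosensitizer in the dark. Samples were irradiated at 660 nm, 50 mW, 2 J/cm² for 40 s. Singlet oxygen was read as the decay of normalized DPBF absorbance at 418 nm relative to a DPBF-only control.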

[8] = tested on: ASPC1; assay: Phototoxicity in human AsPC1 cells assessed as reduction in cell viability preincubated for 3 hrs followed by 9 J/cm2 laser light irradiation and measured after 72 hrs by MTT assay; format: functional, cell-based; conditions: ASPC1, light or radiation study
Procedure, shortened: (§4)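 Cells were seeded at 5.0 x 10^3 per well and incubated overnight at 37 °C. AsPC-1 was in RPMI-1640 and MIA PaCa-2/PANC-1 in DMEM, with 10% FBS. Cells took up compound for 3h, then received 660 nm laser light (50 mW, 9 J/cm²).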

[9] = tested on: MIA PaCa-2; assay: Phototoxicity in human MIAPaCa2 cells assessed as reduction in cell viability preincubated for 3 hrs followed by 9 J/cm2 laser light irradiation and measured after 72 hrs by MTT assay; format: functional, cell-based; conditions: MIA PaCa-2, light or radiation study; procedure, shortened: as §4
[10] = Dark toxicity in human AsPC1 cells assessed as reduction in cell viability after 72 hrs by MTT assay; format: cell-based; procedure, shortened: as §1
[11] = Drug uptake in human AsPC1 cells at 5 uM by FACS analysis; format: ADME, cell-based; conditions: aspc1, 5 µM, TDE = time-dependent effect; procedure, shortened: as §3
[12] = Solubility of the compound in 2% DMSO/98% de-ionized water at 8.4 uM; format: physicochemical; conditions: buffer
[13] = tested on: PANC-1; assay: Phototoxicity in human PANC1 cells assessed as reduction in cell viability preincubated for 3 hrs followed by 9 J/cm2 laser light irradiation and measured after 72 hrs by MTT assay; format: functional, cell-based; conditions: PANC-1, light or radiation study; procedure, shortened: as §4
[14] = Solubility of the compound in 2% DMSO/98% de-ionized water at 7.7 uM; format: physicochemical; conditions: buffer

Drug uptake [5] | Drug uptake [11] | solubility [12] | solubility [14] | SMILES | IC50 at 72 h [1] | IC50 at 72 h [2] | selectivity ratio [3] | selectivity ratio [4] | selectivity ratio [6] | Activity [7] | IC50 [8] | IC50 [9] | IC50 at 72 h [10] | IC50 [13]
Active | Tde | Soluble |  | C=Cc1c(C)c2cc3nc(c(CC(=O)OC)c4[nH]c(cc5nc(cc1[nH]2)C(C)=C5CC)c(C)c4C(=O)NCCCCCCNC(=O)CCCC(=O)Oc1ccc(/C=C/C(=O)CC(=O)/C=C/c2ccc(O)c(OC)c2)cc1OC)C(CCC(=O)OC)C3C (configuration not stated) | 265 µM | > 300 µM | 5.6 | > 6.58 | 28.3 | 10.1% | 10.1 µM | 47.3 µM | 285 µM | 45.6 µM
 |  |  |  | CN(C)c1ccc2nc3ccc(=[N+](C)C)cc-3sc2c1 |  |  |  |  |  | 33.9% |  |  |  | 
Active | Tde |  | Soluble | C=Cc1c(C)c2cc3nc(c(CC(=O)OC)c4[nH]c(cc5nc(cc1[nH]2)C(C)=C5CC)c(C)c4C(=O)NCCCOCCOCCOCCCNC(=O)CCCC(=O)Oc1ccc(/C=C/C(=O)CC(=O)/C=C/c2ccc(O)c(OC)c2)cc1OC)C(CCC(=O)OC)C3C (configuration not stated) | > 300 µM | > 300 µM | > 64.7 | > 19.1 | 32.5 | 12.3% | 5.93 µM | 4.64 µM | 193 µM | 15.7 µM
